Results published in publication PMC9420810 (Nature microbiology, 2022).

Experiments:
[1] = UV-Vis spectroscopy of haem binding to synthesized peptide; conditions: haem reduced by excess sodium dithionite, anaerobic chamber
In short: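 Hemin is dissolved in 0.1 M NaOH and used within 30 min. Its stock concentration is set by pyridine hemochrome absorbance at 557 nm (ε 34.7 mM⁻¹ cm⁻¹). Peptide and haem are mixed in water (pH 7.4) in 96-well plates. After shaking at 100 rpm for 15 s, spectra are recorded from 300 to 700 nm in 5 nm steps on a plate reader.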

Cytochrome c = test: UV-Vis test of haem sequestration from Cytochrome c; assay type: binding; conditions: excess NCR247 added to Cytochrome c, UV-Vis spectrum
[2] = test system: iron uptake genes (hmuP) and rirA in S. meliloti; test: qRT-PCR of iron-related genes; assay type: cell-based, Sinorhizobium meliloti
In short: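 Cells are grown in LB to OD600 0.2, pelleted and resuspended for 1 h in minimal medium with or without FeSO₄, then exposed to peptide for 30 min. Transcript levels are measured by qRT-PCR and expressed as starting quantities normalised to the reference gene SMc00128.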

S. meliloti [3] = test: Radioactive 55Fe uptake assay; assay type: cell-based, Sinorhizobium meliloti
In short: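 Cells are grown in LB to OD600 0.2, pelleted and held 1 h in minimal medium with 5 μM FeSO₄. Then 2 μM peptide and 100 μM sodium ascorbate are added for 30 min. At time 0, 1 μM ⁵⁵FeCl₃ with ascorbate is added. Timed 1 ml samples are quenched in ice-cold buffer (0.1 M Tris, 1 mM ascorbate, 100 μM FeSO₄, pH 6.0) and vacuum-filtered on 0.45 μm filters. Filters are scintillation-counted, and counts are normalised to protein.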

[4] = test system: S. meliloti bacteroids isolated from M. truncatula nodules; test: 55Fe uptake by isolated bacteroids; assay type: cell-based, Sinorhizobium meliloti; conditions: bacteroids from nodules of plants inoculated with wild type S. meliloti, NCR247 treated
S. meliloti [5] = test: ICP-MS total iron content of cells; assay type: cell-based, Sinorhizobium meliloti; conditions: 2 μM NCR247, ICP-MS, normalized to protein
In short: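 Equal numbers of cells are pelleted for ICP-MS metal analysis. Protein is measured from the same number of cells, and metal content is normalised to protein.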

S. meliloti [6] = test: Growth curve in minimal medium; assay type: cell-based, Sinorhizobium meliloti; conditions: 2 μM NCR247, OD 600 nm, 30° C
In short: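 Strain RM1021 or its mutants are first grown in LBMC (LB with 2.5 mM CaCl₂ and 2.5 mM MgSO₄, 200 μg/ml streptomycin, 30°C). Overnight cultures are washed and subcultured 1:100 into minimal medium, either iron-free or with the stated iron, Mn or Zn supplement. Cultures shake continuously at 150 rpm and 30°C in a plate reader, with OD600 read every 60 min.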

Aβ (1-42)-haem complex = test: Peroxidase assay; assay type: biochemical, human; conditions: equimolar addition of NCR247, TMB substrate, 370 nm and 652 nm
In short: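 Haem complex, with or without equimolar peptide, is added to TMB substrate solution (TMB:peroxide 1:1) in 96-well plates. Reaction progress is followed in a plate reader by absorbance at 370 and 652 nm. Values are the mean of three independent replicates ± s.d.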

[7] = test system: Porphyromonas gingivalis 2561; test: Cell viability assay, P. gingivalis; assay type: cell-based
[8] = read-out: KD of haem binding; cited from earlier work

| Substance | binding of Fe(II) ferrous haem [1] | sequestration of cytochrome haem (Cytochrome c) | rirA transcription ([2]; wild type S. meliloti, 2 μM NCR247 for 30 mins) | transcript levels of iron uptake genes ([2]; wild type S. meliloti, iron-replete medium, NCR247 treatment 30 mins) | expression of hmuP in ΔbacA strain ([2]; ΔbacA S. meliloti, 2 μM NCR247 for 30 mins) | import of 55Fe (S. meliloti [3]; wild type S. meliloti, medium with sufficient iron (5 μM FeSO4), 2 μM NCR247, mean of three biological replicates) | uptake of 55Fe in irr deletion mutant compared to wild type (S. meliloti [3]; Δirr S. meliloti, NCR247 treated) | uptake of Fe55 by bacteroids compared with untreated [4] | total iron content of the cells (S. meliloti [5]) | growth rate of S. meliloti (S. meliloti [6]) | peroxidase activity of Aβ (1-42)-haem complex (Aβ (1-42)-haem complex) | growth / viable cell number of Porphyromonas gingivalis [7] | Kd [8] |
| --- | --- | --- | --- | --- | --- | --- | --- | --- | --- | --- | --- | --- | --- |
| RNGCIVDPRCPYQQCRRPLYCRRR [NCR247] | binds | cannot sequester cytochrome haem | reduced | increase in transcript levels of iron uptake genes | very little change in expression of hmuP | markedly increased | diminished | increase uptake of Fe^55 | elevated total iron content | reduction in growth rate | quenches its peroxidase activity | can prevent the growth | – |
| Aβ(1-42): human Aβ(1-42) amyloid peptide [reference compound] | – | – | – | – | – | – | – | – | – | – | – | – | 0.14 µM |
| serum albumin | – | – | – | – | – | – | – | – | – | – | – | – | 40 µM |
